Assay results reported in article PMC7758955 (ACS Omega, 2020).

Tests used:
COX-1 (ovine) = biological target: T1, COX-1 (ovine) (Ovis aries, UniProt P05979); experiment: COX Fluorescent Inhibitor Screening Assay Kit, COX-1; type: biochemical
T1 sequence (P05979 25-600): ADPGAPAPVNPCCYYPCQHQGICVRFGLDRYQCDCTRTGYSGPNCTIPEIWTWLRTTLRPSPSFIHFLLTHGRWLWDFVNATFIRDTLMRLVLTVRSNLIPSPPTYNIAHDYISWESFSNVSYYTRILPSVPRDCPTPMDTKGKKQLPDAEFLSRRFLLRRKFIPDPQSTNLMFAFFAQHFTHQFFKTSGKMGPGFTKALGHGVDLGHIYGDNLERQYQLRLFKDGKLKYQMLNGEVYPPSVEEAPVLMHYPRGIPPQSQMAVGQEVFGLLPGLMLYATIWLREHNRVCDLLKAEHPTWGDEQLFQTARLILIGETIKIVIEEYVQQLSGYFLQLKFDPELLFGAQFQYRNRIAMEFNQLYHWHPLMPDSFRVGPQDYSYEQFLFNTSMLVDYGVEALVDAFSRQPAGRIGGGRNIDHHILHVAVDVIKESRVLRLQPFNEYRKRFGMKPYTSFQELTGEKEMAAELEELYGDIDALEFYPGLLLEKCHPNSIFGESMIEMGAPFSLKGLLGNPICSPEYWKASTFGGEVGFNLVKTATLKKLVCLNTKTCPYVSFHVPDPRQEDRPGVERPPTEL

[1] = biological target: T2, COX-2 (human recombinant) (Homo sapiens, UniProt P35354); experiment: COX Fluorescent Inhibitor Screening Assay Kit, COX-2; type: biochemical
T2 sequence (P35354 18-604): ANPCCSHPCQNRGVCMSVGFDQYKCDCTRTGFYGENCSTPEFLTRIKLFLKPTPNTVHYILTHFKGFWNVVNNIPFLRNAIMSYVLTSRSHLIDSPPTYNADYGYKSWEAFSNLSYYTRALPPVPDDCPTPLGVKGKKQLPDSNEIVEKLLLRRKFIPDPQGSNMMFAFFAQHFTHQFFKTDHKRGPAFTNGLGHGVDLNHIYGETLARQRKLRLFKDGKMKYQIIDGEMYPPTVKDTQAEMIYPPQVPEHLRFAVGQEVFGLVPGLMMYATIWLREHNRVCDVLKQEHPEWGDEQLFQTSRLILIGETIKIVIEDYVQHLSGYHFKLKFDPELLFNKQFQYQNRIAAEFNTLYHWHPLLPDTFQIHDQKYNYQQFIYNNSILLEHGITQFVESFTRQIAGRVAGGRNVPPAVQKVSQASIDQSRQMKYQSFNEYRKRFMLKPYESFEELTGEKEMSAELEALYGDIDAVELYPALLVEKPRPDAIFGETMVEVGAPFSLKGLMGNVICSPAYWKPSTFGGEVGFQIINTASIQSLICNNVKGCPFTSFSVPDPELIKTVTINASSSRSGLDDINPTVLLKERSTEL

[2] = tested on: cryopreserved human hepatocytes; experiment: Hepatocyte toxicity by WST-8 assay; type: cell-based; settings: 200 μM, 2 h with shaking, relative to control (0.25 v/v% DMSO)
In short: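 Thawed cryopreserved human hepatocytes were kept at 37 °C in humidified 5% CO2 and seeded at 5.0 × 10^4 cells/well. Test compound was added in DMSO (final 0.25% v/v; DMSO-only control), then shaken 2 h. CCK-8 (WST-8) reagent was added for another 4 h. Absorbance was read at 450 nm (reference 600 nm), and viability was expressed relative to control.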

Row | IC50 (COX-1 (ovine)) [µM] | IC50 [1] [µM] | COX-2 IC50 relative to that of DCF ([1]; ratio to DCF IC50) | COX-2 inhibition (in words) ([1]; up to a concentration of 100 μM) | SMILES | cytotoxicity in cryopreserved human hepatocytes (cell viability, WST-8) [2]
1 | 0.67 | 27 |  |  | O=C(O)Cc1ccccc1Nc1c(Cl)cc(F)cc1Cl [1b] | 
2 | 0.73 | 26 |  |  | O=C(O)Cc1cc(F)ccc1Nc1c(Cl)cc(F)cc1Cl [1d] | 
3 | > 100 | > 100 |  |  | O=C(O)C(F)(F)c1ccccc1Nc1c(Cl)cc(F)cc1Cl [2b] | 
4 | > 100 | 21 | three times higher |  | O=C(O)C(F)(F)c1cc(F)ccc1Nc1c(Cl)cccc1Cl [2c] | much weaker than that of DCF
5 | > 100 | > 100 |  |  | O=C(O)C(F)(F)c1cc(F)ccc1Nc1c(Cl)cc(F)cc1Cl [2d] | 
6 | > 100 | > 100 |  |  | Fc1cc(Cl)c(Nc2ccc(F)cc2Cc2nnn[nH]2)c(Cl)c1 [3d] | 
7 | > 100 | > 100 |  | did not inhibit COX-2 | O=S(=O)(O)Cc1ccccc1Nc1c(Cl)cccc1Cl [4a] | 
